According to ChEMBL document CHEMBL1275451, “In vitro susceptibilities of invasive isolates of Candida species: rapid increase in rates of fluconazole susceptible-dose dependent Candida glabrata isolates” (2008):
In brackets after ≈: the same amount, converted by molar mass. *1 amine or outer side, *2 acyl side, *3 side chain or, on linkers, in order; H or OH if unused. Where a SMILES comes first, the peptide text is derived from it. Bridges are numbered along the chain shown (N, C = ends). [ ]: non-standard residue; d: D form. The star is where a group is joined. pTerphenylCO(4''-OnC5H11) = CCCCCOc1ccc(-c2ccc(-c3ccc(C(=O)*)cc3)cc2)cc1; Orn(4R-OH,5R-OH) = O=C([C@H](C[C@@H](O)[C@@H](O)N[*:3])N[*:1])[*:2]; hTyr(3S-OH,4S-OH) = N[C@H](C(=O)O)[C@H](O)[C@@H](O)c1ccc(O)cc1; Pro(3S-OH,4S-Me) = C[C@H]1CN[C@H](C(=O)O)[C@H]1O; Hyp = O=C(O)[C@@H]1C[C@@H](O)CN1

Columns and labels:
Assay type in all cases: functional
Nakaseomyces glabratus [1] = assay: Antifungal activity against Candida glabrata after 48 hrs by CLSI method
Candida albicans [2] = assay: Antifungal activity against Candida albicans assessed as susceptible isolates after 48 hrs by CLSI method
Method in brief: (§1)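 Broth microdilution MICs were run on invasive clinical Candida isolates under CLSI M27-A2, with incubation at 35°C for 48 h before reading. Control strains were C. parapsilosis ATCC 22019 and C. krusei ATCC 6258. MICs were interpreted under the same guideline to place isolates as susceptible, susceptible-dose dependent or resistant, reported as percentage of isolates per category, with MIC range, MIC50 and MIC90.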

Candida parapsilosis [3] = assay: Antifungal activity against Candida parapsilosis assessed as susceptible isolates after 48 hrs by CLSI method; method in brief: as §1
Clavispora lusitaniae [4] = assay: Antifungal activity against Candida lusitaniae assessed as susceptible isolates after 48 hrs by CLSI method; method in brief: as §1
Nakaseomyces glabratus [5] = assay: Antifungal activity against Candida glabrata assessed as susceptible isolates after 48 hrs by CLSI method; method in brief: as §1
[6] = system: Meyerozyma guilliermondii; assay: Antifungal activity against Candida guilliermondii assessed as susceptible isolates after 48 hrs by CLSI method; method in brief: as §1
Candida tropicalis [7] = assay: Antifungal activity against Candida tropicalis assessed as susceptible isolates after 48 hrs by CLSI method; method in brief: as §1
Pichia kudriavzevii [8] = assay: Antifungal activity against Candida krusei after 48 hrs by CLSI method
Method in brief: as §1, with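 “reading.” for “reading. Control strains were C. parapsilosis ATCC 22019 and C. krusei ATCC 6258.”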

Pichia kudriavzevii [9] = assay: Antifungal activity against Candida krusei assessed as susceptible isolates after 48 hrs by CLSI method; method in brief: as §1
Clavispora lusitaniae [10] = assay: Antifungal activity against Candida lusitaniae after 48 hrs by CLSI method
Candida tropicalis [11] = assay: Antifungal activity against Candida tropicalis after 48 hrs by CLSI method; method in brief: as §1
Candida albicans [12] = assay: Antifungal activity against Candida albicans after 48 hrs by CLSI method
Candida parapsilosis [13] = assay: Antifungal activity against Candida parapsilosis after 48 hrs by CLSI method; conditions: Lodderomyces parapsilosis; method in brief: as §1
[14] = system: Meyerozyma guilliermondii; assay: Antifungal activity against Candida guilliermondii after 48 hrs by CLSI method
Candida albicans [15] = assay: Antifungal activity against Candida albicans assessed as resistant isolates after 48 hrs by CLSI method; method in brief: as §1
Nakaseomyces glabratus [16] = assay: Antifungal activity against Candida glabrata assessed as resistant isolates after 48 hrs by CLSI method; method in brief: as §1
Nakaseomyces glabratus [17] = assay: Antifungal activity against Candida glabrata assessed as susceptible dose-dependent isolates after 48 hrs by CLSI method; method in brief: as §1
Candida parapsilosis [18] = assay: Antifungal activity against Candida parapsilosis assessed as resistant isolates after 48 hrs by CLSI method; method in brief: as §1
Pichia kudriavzevii [19] = assay: Antifungal activity against Candida krusei assessed as resistant isolates after 48 hrs by CLSI method; method in brief: as §1
Clavispora lusitaniae [20] = assay: Antifungal activity against Candida lusitaniae assessed as resistant isolates after 48 hrs by CLSI method; method in brief: as §1
[21] = system: Meyerozyma guilliermondii; assay: Antifungal activity against Candida guilliermondii assessed as susceptible dose-dependent isolates after 48 hrs by CLSI method; method in brief: as §1
Pichia kudriavzevii [22] = assay: Antifungal activity against Candida krusei assessed as susceptible dose-dependent isolates after 48 hrs by CLSI method; method in brief: as §1
Candida tropicalis [23] = assay: Antifungal activity against Candida tropicalis assessed as susceptible dose-dependent isolates after 48 hrs by CLSI method; method in brief: as §1
Candida albicans [24] = assay: Antifungal activity against Candida albicans assessed as susceptible dose-dependent isolates after 48 hrs by CLSI method; method in brief: as §1
[25] = system: Meyerozyma guilliermondii; assay: Antifungal activity against Candida guilliermondii assessed as resistant isolates after 48 hrs by CLSI method; method in brief: as §1
Candida parapsilosis [26] = assay: Antifungal activity against Candida parapsilosis assessed as susceptible dose-dependent isolates after 48 hrs by CLSI method; method in brief: as §1
Clavispora lusitaniae [27] = assay: Antifungal activity against Candida lusitaniae assessed as susceptible dose-dependent isolates after 48 hrs by CLSI method; method in brief: as §1
Candida tropicalis [28] = assay: Antifungal activity against Candida tropicalis assessed as resistant isolates after 48 hrs by CLSI method; method in brief: as §1

Structure (SMILES)	MIC50 (Nakaseomyces glabratus [1]) [µg/mL]	MIC90 (Nakaseomyces glabratus [1]) [µg/mL]	Activity (Candida albicans [2]) [%]	Activity (Candida parapsilosis [3]) [%]	Activity (Clavispora lusitaniae [4]) [%]	Activity (Nakaseomyces glabratus [5]) [%]	Activity [6] [%]	Activity (Candida tropicalis [7]) [%]	MIC50 (Pichia kudriavzevii [8]) [µg/mL]	MIC90 (Pichia kudriavzevii [8]) [µg/mL]	Activity (Pichia kudriavzevii [9]) [%]	MIC50 (Clavispora lusitaniae [10]) [µg/mL]	MIC90 (Clavispora lusitaniae [10]) [µg/mL]	MIC50 (Candida tropicalis [11]) [µg/mL]	MIC90 (Candida tropicalis [11]) [µg/mL]	MIC (Candida albicans [12]) [µg/mL]	MIC50 (Candida albicans [12]) [µg/mL]	MIC90 (Candida albicans [12]) [µg/mL]	MIC50 (Candida parapsilosis [13]) [µg/mL]	MIC90 (Candida parapsilosis [13]) [µg/mL]	also measured
C[C@@H]1[C@H](O)[C@@H](C)/C=C/C=C/C=C/C=C/C=C/C=C/C=C/[C@H](O[C@@H]2O[C@H](C)[C@@H](O)[C@H](N)[C@@H]2O)C[C@@H]2O[C@](O)(C[C@@H](O)C[C@@H](O)[C@H](O)CC[C@@H](O)C[C@@H](O)CC(=O)O[C@H]1C)C[C@H](O)[C@H]2C(=O)O [AMPHOTERICIN B]	2 (≈ 2.16 µM)	2 (≈ 2.16 µM)	100	98	100	47	97	98	2 (≈ 2.16 µM)	2 (≈ 2.16 µM)	5	1 (≈ 1.08 µM)	1 (≈ 1.08 µM)	0.5 (≈ 0.541 µM)	1 (≈ 1.08 µM)	1 (≈ 1.08 µM)	1 (≈ 1.08 µM)	1 (≈ 1.08 µM)	–	–	MIC (Candida tropicalis [11]): 0.5 µg/mL (≈ 0.541 µM)
CCCCCOc1ccc(-c2ccc(-c3ccc(C(=O)N[C@H]4C[C@@H](O)[C@@H](O)NC(=O)[C@@H]5[C@@H](O)[C@@H](C)CN5C(=O)[C@H]([C@@H](C)O)NC(=O)[C@H]([C@H](O)[C@@H](O)c5ccc(O)cc5)NC(=O)[C@@H]5C[C@@H](O)CN5C(=O)[C@H]([C@@H](C)O)NC4=O)cc3)cc2)cc1 [ANIDULAFUNGIN] ({pTerphenylCO(4''-OnC5H11)}-[Orn(4R-OH,5R-OH)]T[Hyp][hTyr(3S-OH,4S-OH)]T[Pro(3S-OH,4S-Me)]; lactam 1-C)	0.03 (≈ 0.0263 µM)	0.03 (≈ 0.0263 µM)	–	–	–	–	–	–	0.12 (≈ 0.105 µM)	0.25 (≈ 0.219 µM)	–	0.06 (≈ 0.0526 µM)	0.12 (≈ 0.105 µM)	0.03 (≈ 0.0263 µM)	0.06 (≈ 0.0526 µM)	0.015 (≈ 0.0132 µM)	0.015 (≈ 0.0132 µM)	0.015 (≈ 0.0132 µM)	1 (≈ 0.877 µM)	2 (≈ 1.75 µM)	MIC50 [14]: 1 µg/mL (≈ 0.877 µM); MIC90 [14]: 2 µg/mL (≈ 1.75 µM)
CC[C@H](C)C[C@H](C)CCCCCCCCC(=O)N[C@H]1C[C@@H](O)[C@@H](NCCN)NC(=O)[C@@H]2[C@@H](O)CCN2C(=O)[C@H]([C@H](O)CCN)NC(=O)[C@H]([C@H](O)[C@@H](O)c2ccc(O)cc2)NC(=O)[C@@H]2C[C@@H](O)CN2C(=O)[C@H]([C@@H](C)O)NC1=O [CASPOFUNGIN]	0.25 (≈ 0.229 µM)	0.25 (≈ 0.229 µM)	–	–	–	–	–	–	1 (≈ 0.915 µM)	1 (≈ 0.915 µM)	–	2 (≈ 1.83 µM)	2 (≈ 1.83 µM)	0.25 (≈ 0.229 µM)	0.5 (≈ 0.457 µM)	–	0.25 (≈ 0.229 µM)	0.25 (≈ 0.229 µM)	1 (≈ 0.915 µM)	2 (≈ 1.83 µM)	MIC50 [14]: 2 µg/mL (≈ 1.83 µM); MIC90 [14]: 2 µg/mL (≈ 1.83 µM)
OC(Cn1cncn1)(Cn1cncn1)c1ccc(F)cc1F [FLUCONAZOLE]	16 (≈ 52.2 µM)	32 (≈ 104 µM)	100	98	100	22	88	100	32 (≈ 104 µM)	64 (≈ 209 µM)	0	0.25 (≈ 0.816 µM)	0.5 (≈ 1.63 µM)	1 (≈ 3.27 µM)	2 (≈ 6.53 µM)	0.12 (≈ 0.392 µM)	0.12 (≈ 0.392 µM)	0.25 (≈ 0.816 µM)	1 (≈ 3.27 µM)	2 (≈ 6.53 µM)	Activity (Candida albicans [15]): 0%; Activity (Nakaseomyces glabratus [16]): 6%; Activity (Nakaseomyces glabratus [17]): 73%; Activity (Candida parapsilosis [18]): 0%; Activity (Pichia kudriavzevii [19]): 38%; Activity (Clavispora lusitaniae [20]): 0%; Activity [21]: 9%; Activity (Pichia kudriavzevii [22]): 63%; Activity (Candida tropicalis [23]): 0%; Activity (Candida albicans [24]): 0%; Activity [25]: 3%; Activity (Candida parapsilosis [26]): 2%; Activity (Clavispora lusitaniae [27]): 0%; Activity (Candida tropicalis [28]): 0%
